Tests used:
L1210 [1] = experiment: The compound was tested in vitro for mitotic inhibition against proliferation of cultured lymphoid leukemia L1210 cells; format: functional, Mus musculus
How it was run: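 Cultured lymphoid leukemia L1210 cells exposed to agent for 12 h; mitotic index scored as cells in mitosis over total cells; value is the nanomolar concentration producing a mitotic index of 0.5.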

P388 [2] = experiment: The compound was tested in vivo for percent increase in life span against lymphocytic leukemia P388 in mice after intraperitoneal administration of 1 mg/kg dose; format: functional; settings: Mus musculus, P388, ip
How it was run: (§1)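 Mice bearing lymphocytic leukemia P388. The reported value is the percent increase in life span at the highest nontoxic dose tested.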

P388 [3] = experiment: The compound was tested in vivo for percent increase in life span against lymphocytic leukemia P388 in mice after intraperitoneal administration of 30 mg/kg dose; format: functional; settings: Mus musculus, P388, ip; how it was run: as §1
L1210 [4] = experiment: The compound was tested in vitro for cytotoxicity against proliferation of cultured lymphoid leukemia L1210 cells; format: functional, cell-based; settings: Mus musculus
How it was run: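 Cultured lymphoid leukemia L1210 cells exposed to agent for 48 h; value is the nanomolar concentration giving 50% of control growth.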

P388 [5] = experiment: The compound was tested in vivo for percent increase in life span against lymphocytic leukemia P388 in mice after intraperitoneal administration of 0.25 mg/kg dose; format: functional; settings: Mus musculus, P388, ip; how it was run: as §1
P388 [6] = experiment: The compound was tested in vivo for percent increase in life span against lymphocytic leukemia P388 in mice after intraperitoneal administration of 0.22 mg/kg dose; format: functional; settings: Mus musculus, P388, ip; how it was run: as §1
P388 [7] = experiment: The compound was tested in vivo for percent increase in life span against lymphocytic leukemia P388 in mice after intraperitoneal administration of 25 mg/kg dose; format: functional; settings: Mus musculus, P388, ip; how it was run: as §1
P388 [8] = experiment: The compound was tested in vivo for percent increase in life span against lymphocytic leukemia P388 in mice after intraperitoneal administration of 0.5 mg/kg dose; format: functional; settings: Mus musculus, P388, ip; how it was run: as §1

Compound	MI0.5 (L1210 [1]) [nM]	ILS at 1 mg/kg (P388 [2]) [%]	IC50 (L1210 [4]) [nM]	also measured
CCOC(=O)Nc1cc2c(c(N)n1)N=C(c1ccc(OC)cc1)C(C)N2 (stereo not given)	0.42	69		
CCOC(=O)Nc1cc2c(c(N)n1)N=C(c1ccccc1)[C@@H](C)N2	27			ILS at 30 mg/kg (P388 [3]): 88%
CCOC(=O)Nc1cc2c(c(N)n1)N=C(c1ccc(OC(=O)NCCCl)cc1)C(C)N2 (stereo not given)		90	0.043	
CCCCNC(=O)Oc1ccc(C2=Nc3c(cc(NC(=O)OCC)nc3N)NC2C)cc1 (stereo not given)			0.47	ILS at 0.25 mg/kg (P388 [5]): 120%
CCOC(=O)Nc1cc2c(c(NC(=O)NCCCl)n1)N=C(c1ccc(OC(=O)NCCCl)cc1)C(C)N2 (stereo not given)			570	
CCOC(=O)Nc1cc2c(c(N)n1)N=C(c1ccc(O)cc1)[C@H](C)N2	0.3		0.18	ILS at 0.22 mg/kg (P388 [6]): 58%
CCOC(=O)Nc1cc2c(c(N)n1)N=C(c1ccc(O)cc1)[C@@H](C)N2			32	ILS at 25 mg/kg (P388 [7]): 77%
CCOC(=O)Nc1cc2c(c(N)n1)N=C(c1ccc(OCc3ccccc3)cc1)C(C)N2 (stereo not given)	30	120	7	
CCOC(=O)Nc1cc2c(c(N)n1)N=C(c1ccc(O)cc1)C(C)N2 (racemic)	0.47		0.22	ILS at 0.5 mg/kg (P388 [8]): 55%
CCOC(=O)Nc1cc2c(c(N)n1)N=C(c1ccccc1)C(C)N2 (racemic)	0.58	71		
CCOC(=O)Nc1cc2c(c(N)n1)N=C(c1ccccc1)[C@H](C)N2 [MIVOBULIN]	0.14		0.09	ILS at 0.5 mg/kg (P388 [8]): 64%

From ChEMBL document CHEMBL1126268, “Antimitotic agents. Chiral isomers of ethyl [5-amino-1,2-dihydro-3-(4-hydroxyphenyl)-2-methylpyrido[3,4-b]pyrazin-7 -yl]carbamate” (J Med Chem, 1992)
